Most compounds without a hit are left out; they make up all but 2.5% or so of the library.
Platelet DG rel: platelet dense granule release activity; 300,000 tested, 0.22% active; inhibition, %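 (compounds screened at 7.5 µM in platelet-rich plasma)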; human platelet-rich plasma, SFLLRN dense granule ATP release, luminescence;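 active means mean replicate score, as percent of positive control, at or above 50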
TRPC4 act: TRPC4 (mouse) channel activation; 310,000 tested, 0.49% active; B-score at 10 µM; HEK293 TRPC4beta/mu-opioid, Fluo4 calcium fluorescence; active compounds read high; Q9QUQ5;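 active means B-score above 5 SD of library B-scores, and initial fluorescence ratio not above library mean plus 5 SD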;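 further: positive B-score marks a calcium rise read as TRPC4 activation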
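Test system: HEK293 cells stably co-expressing mouse TRPC4beta and mu-opioid receptor | Schedule: Fluo4 dye loading 45 min at room temperature, 110 s recording | Measured by: Kinetic Fluo4 calcium fluorescence, 5 s baseline at 1 Hz | Evaluation: B score of integrated ratio | Controls: Buffer (low) and maximal DAMGO (high)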
TRPC4 block: blocks the mouse TRPC4 cation channel. Q9QUQ5. HEK293 TRPC4beta/mu-opioid, DAMGO-evoked Fluo4 calcium flux; active compounds read low. B-score at 10 µM. 300,000 tested, 0.39% active;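 active means B-score over 3 SD under the library average, no early fluorescence shift, positive overall ratio signal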
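test system = HEK293 cells with stable TRPC4beta plus mu-opioid receptor expression | detection = Fluo4 Ca2+ flux fluorescence | read-out = integrated fluorescence ratio relative to baseline, converted to per-well B score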
TRPC4 potent: allosteric potentiators of mouse TRPC4 channel. 310,000 tested, 0.42% active. AID 2227. Q9QUQ5. B-score at 10 µM. HEK293 TRPC4beta/mu-opioid, DAMGO EC20, Fluo-4 Ca2+ flux; active compounds read high;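 active means B-score of calcium response area above 5 SD of library B-scores, with initial fluorescence ratio within 5 SD of library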
TRPC6 inhibitor: blocks the mouse TRPC6 cation channel; HEK293-TRPC6, membrane potential dye, ACh-evoked depolarization; active compounds read low; B-score at 10 µM; 310,000 tested, 1.1% active;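 active means B-score under library mean minus 3 SD, initial fluorescence not abnormally high, positive integrated signal ratio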;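 further: B-score derived from integrated fluorescence ratio over the kinetic read; more negative B-score means stronger inhibition of depolarization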
TRPC6 act: mouse TRPC6 channel activation. Q61143. HEK293-TRPC6 membrane potential dye fluorescence; active compounds read high. B-score at 10 µM. 310,000 tested, 0.13% active;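 active means B-score of the integrated fluorescence ratio above library mean plus 3 SD, and starting fluorescence ratio within library mean plus 5 SD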;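 further: higher score means more depolarization so channel activation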
TRPC4 spec 2: second check of whether TRPC6 inhibitors also affect mouse TRPC4; shares compounds with TRPC6 inhibitor; HEK293 TRPC4/MOR, membrane potential dye fluorescence; channel activated by saturating DAMGO dose; inhibition, % at 10 µM; 920 tested, 42% active;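 active means compounds whose fluorescence signal differed from control wells by over 3 SD, either direction, in both duplicate plates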
TRPC4 spec: mouse TRPC4 off-target activity of TRPC6 inhibitors; HEK293 TRPC4/mu-opioid, membrane potential fluorescence; shares compounds with TRPC6 inhibitor; activity change, negative = inhibition, % at 10 µM; 920 tested, 61% active;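 active means rise or fall in signal beyond 3 SD of buffer-only wells in both replicate plates, either sign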;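 further: integrated kinetic ratio of fluorescence range over baseline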
HEK293 MPD ctr 2-1: parental HEK293 nonspecific activity of TRPC6 inhibitors, second screen. 920 tested, 31% active. shares compounds with TRPC6 inhibitor. signal change vs control, % at 10 µM. parental HEK293 membrane potential dye fluorescence; maximal acetylcholine challenge after compound addition;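 active means membrane potential signal moving either way by over 3 SD of the maximum-effect control, in both duplicate plates, meaning non-specific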
HEK293 MPD ctr-1: parental HEK293 nonspecific activity of TRPC6 inhibitors | membrane potential signal change, % at 10 µM | shares compounds with TRPC6 inhibitor | 920 tested, 60% active | parental HEK293 membrane potential dye fluorescence;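 active means membrane potential signal shifting up or down by more than 3 SD of buffer-only wells, on both duplicate plates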
HEK293 MPD ctr-2: counter-screen for TRPC6 modulators: effect in parental HEK293 cells; shares compounds with TRPC6 inhibitor; membrane potential dye fluorescence; membrane potential signal change, % at 10 µM; 2,400 tested, 51% active; AID 488924;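 active means membrane potential signal moves up or down beyond 5 SD from buffer-only wells, on both duplicate plates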
HEK293 MPD ctr 2-2: second counter-screen for TRPC6 modulators: effect in parental HEK293 cells | shares compounds with TRPC6 inhibitor | membrane potential dye fluorescence; after compound, maximal acetylcholine stimulation | inhibition, % at 10 µM | 2,400 tested, 14% active | AID 488926;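 active means membrane potential signal drops by more than 5 SD from the mean control signal, in both duplicate plates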
TRPC4/MOR mod: mouse TRPC4 off-target activity of TRPC6 modulators | shares compounds with TRPC6 inhibitor | HEK293 TRPC4/mu-opioid, membrane potential fluorescence | percent change from control (negative = decrease, positive = increase), % at 10 µM | 2,400 tested, 69% active | AID 488927;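 active means membrane potential signal moved up or down beyond 5 SD of buffer control wells, in both duplicate plates, actives on both sides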
TRPC4 ctr inh 2: second selectivity test of TRPC6 modulators against mouse TRPC4; shares compounds with TRPC6 inhibitor; HEK293 TRPC4/mu-opioid, membrane potential dye fluorescence; stimulated with maximal-effect DAMGO; inhibition, % at 10 µM; 2,400 tested, 55% active;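 active means drop in membrane potential signal beyond 5 SD of the control wells in both duplicate plates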;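 further: TRPC4 counter screen for TRPC6 hits run under conditions tuned for TRPC6 not TRPC4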
TRPC6 inh conf: mouse TRPC6 inhibitor confirmation; shares compounds with TRPC6 inhibitor; HEK293-TRPC6, membrane potential dye, ACh-evoked depolarization; inhibition, % at 10 µM; 3,300 tested, 43% active; AID 488960;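 active means fluorescence ratio falls more than 5 SD below the full-stimulation control mean, in both duplicate runs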;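 further: integrated fluorescence ratio of peak minus minimum over baseline after agonist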
TRPC6 act conf: confirmation of mouse TRPC6 activators. shares compounds with TRPC6 inhibitor. HEK293-TRPC6 membrane potential dye fluorescence, FDSS. activation, % at 10 µM. 2,800 tested, 11% active. AID 488961;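 active means ratio signal rise beyond 5 SD above unstimulated control wells' mean, seen in both duplicate runs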
Hits are given with their value; - = inactive; . = no result given.

SMILES	Platelet DG rel	TRPC4 act	TRPC4 block	TRPC4 potent	TRPC6 inhibitor	TRPC6 act	HEK293 MPD ctr-2	HEK293 MPD ctr 2-2	TRPC4/MOR mod	TRPC4 ctr inh 2	TRPC6 inh conf	TRPC6 act conf	others
CN(C)c1cc(N)c2c(n1)CCC2 (tested in a mixture with another compound)	-	-	-	-	-6.39	-	-271.0%	-	-39.5%	40.5%	-	-
Cc1cc(Cl)ccc1C(=O)C1CCCN(C2CCSCC2)C1 (configuration not stated)	-	-	-	-	-5.76	-	174.0%	-	31.5%	-	-	.
C=CCN(c1ccc(C(=O)N(CC)CC)cc1)S(C)(=O)=O	-	-	-	-	-5.57	-	-	-	-	-	-	-
Cc1cccc(CNCCc2c[nH]c3ccccc23)c1	-	-	-	-	-	-	.	.	.	.	.	.
COc1cc(CNCCc2c[nH]c3ccccc23)cc(OC)c1	-	-	-	-	-	-	.	.	.	.	.	.
Cc1cc(C)[n+](CCCC[n+]2c(C)cc(C)cc2C)c(C)c1	-	-	-	-	-8.9	-	-438%	98%	-70%	59%	66%	-
CCOc1ccccc1CN1C2CCC1CC(c1ccc(C)cc1)C2 (configuration not stated)	-	-	-	-	-	15.5	265.0%	-	69.0%	58.5%	-	108.5%
NP(=O)(OCCCc1ccccc1)Oc1ccc(Cl)cc1 (configuration not stated)	-	-	-	-	-	-	.	.	.	.	.	.
Cc1cccc(CCNCc2cc3cc(C)cc(C)c3[nH]c2=O)c1	-	-	-	-	-5.9	-	-	65%	-18%	94%	82%	-
CCN1CCN(c2ncnc3ccc(Br)cc23)CC1	-	-	-	-	-7.62	-	.	.	.	.	-	-	TRPC4 spec 2=-;TRPC4 spec=-;HEK293 MPD ctr 2-1=-;HEK293 MPD ctr-1=-192.5%
O=Cc1c(C(=O)O)n(Cc2ccc(Cl)cc2)c2ccccc12	-	-	-	-	-	-	.	.	.	.	.	.
CCC(C)N=Cc1c(O)n(-c2ccccc2)c(=O)[nH]c1=O (configuration not stated)	-	-	-	-	-	-	.	.	.	.	.	.
CCOC(=O)c1c(C)n(Cc2ccc(F)cc2)c2ccc(O)cc12	-	-	-	-	-	-	.	.	.	.	.	.
O=C(c1ccc(C(F)(F)F)cc1)C1CCCN(C2CCSCC2)C1 (configuration not stated)	-	-	-	-	-7.75	-	.	.	.	.	-	.	TRPC4 spec 2=-;TRPC4 spec=14.6%;HEK293 MPD ctr 2-1=-;HEK293 MPD ctr-1=8.5%

Screening data as filed in PubChem.
